Test results as given in ChEMBL document CHEMBL1153616, “Synthesis and antiviral activity of new pyrazole and thiazole derivatives” (Eur J Med Chem, 2009).
Values after ≈ are worked out from the molar mass of the structure shown.

Experiments:
[1] = Cytotoxicity against HEL cells assessed as minimum cytotoxic concentration required to cause microscopically detectable alteration in normal cell morphology; type: cell-based; conditions: human
Procedure, shortened: (§1)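 Run in parallel with antiviral assays on uninfected cell cultures; test compounds from 10 mg/ml DMSO stocks in serial dilution. Value is minimum cytotoxic concentration (MCC) producing microscopically detectable alteration of normal cell morphology.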

[2] = test system: Human alphaherpesvirus 2; experiment: Antiviral activity against HSV2 G infected in human HEL cells assessed as inhibition of virus-induced cytopathicity after 3 days; type: functional, organism-based; conditions: Human alphaherpesvirus 2, strain G, 72 h
Procedure, shortened: (§2)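 Confluent cell monolayers infected with 100 CCID50 virus; after 2 h adsorption at 37 °C, virus removed and serial compound dilutions added (DMSO stocks 10 mg/ml). Incubated 37 °C for 3 days until complete CPE in untreated virus control. EC50 = concentration protecting 50% of infected cells from viral cytopathogenicity; ">" marks highest concentration tested.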

[3] = test system: Vaccinia virus; experiment: Antiviral activity against Vaccinia virus infected in human HEL cells assessed as inhibition of virus-induced cytopathicity after 3 days; type: functional, organism-based; conditions: Orthopoxvirus vaccinia, 72 h
[4] = test system: Vesicular stomatitis virus; experiment: Antiviral activity against Vesicular stomatitis virus infected in human HEL cells assessed as inhibition of virus-induced cytopathicity after 3 days; type: functional, organism-based; conditions: 72 h
[5] = test system: Human alphaherpesvirus 1; experiment: Antiviral activity against thymidine kinase-deficient ACV-resistant HSV1 KOS infected in human HEL cells assessed as inhibition of virus-induced cytopathicity after 3 days; type: functional, organism-based; conditions: Human alphaherpesvirus 1, KOS, 72 h
[6] = Cytotoxicity against human HeLa cells assessed as minimum cytotoxic concentration required to cause microscopically detectable alteration in normal cell morphology; type: cell-based; procedure, shortened: as §1
[7] = test system: Vesicular stomatitis virus; experiment: Antiviral activity against Vesicular stomatitis virus infected in human HeLa cells assessed as inhibition of virus-induced cytopathicity after 3 days; type: functional, organism-based; conditions: 72 h
[8] = test system: Human alphaherpesvirus 1; experiment: Antiviral activity against HSV1 KOS infected in human HEL cells assessed as inhibition of virus-induced cytopathicity after 3 days; type: functional, organism-based; conditions: Human alphaherpesvirus 1, KOS, 72 h
[9] = test system: Respiratory syncytial virus; experiment: Antiviral activity against RSV infected in human HeLa cells assessed as inhibition of virus-induced cytopathicity after 3 days; type: functional, organism-based; conditions: 72 h; procedure, shortened: as §2
[10] = Cytotoxicity against african green monkey Vero cells assessed as minimum cytotoxic concentration required to cause microscopically detectable alteration in normal cell morphology; type: cell-based; conditions: chlorocebus sabaeus; procedure, shortened: as §1
[11] = test system: Human respirovirus 3; experiment: Antiviral activity against Parainfluenza virus type 3 infected in african green monkey Vero cells assessed as inhibition of virus-induced cytopathicity after 3 days; type: functional, organism-based; conditions: Human respirovirus 3, Vero, 72 h; procedure, shortened: as §2
[12] = test system: Mammalian orthoreovirus 1; experiment: Antiviral activity against Reovirus 1 infected in african green monkey Vero cells assessed as inhibition of virus-induced cytopathicity after 3 days; type: functional, organism-based; conditions: Mammalian orthoreovirus 1, Vero, 72 h; procedure, shortened: as §2
[13] = test system: Sindbis virus; experiment: Antiviral activity against Sindbis virus infected in african green monkey Vero cells assessed as inhibition of virus-induced cytopathicity after 3 days postinfection; type: functional, organism-based; conditions: 72 h; procedure, shortened: as §2
[14] = test system: Coxsackievirus B4; experiment: Antiviral activity against Coxsackievirus B4 infected in african green monkey Vero cells assessed as inhibition of virus-induced cytopathicity after 3 days; type: functional, organism-based; conditions: Enterovirus B, 72 h; procedure, shortened: as §2
[15] = test system: Coxsackievirus B4; experiment: Antiviral activity against Coxsackievirus B4 infected in human HeLa cells assessed as inhibition of virus-induced cytopathicity after 3 days; type: functional, organism-based; conditions: Enterovirus B, 72 h
Procedure, shortened: (§3)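 Confluent cell monolayers infected with 100 CCID50 virus; after 2 h adsorption at 37 °C, virus removed and serial compound dilutions added (DMSO stocks 10 mg/ml). Incubated 37 °C for 3 days until complete CPE in untreated virus control.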

[16] = test system: Punta Toro virus; experiment: Antiviral activity against Punta Toro virus infected in african green monkey Vero cells assessed as inhibition of virus-induced cytopathicity after 3 days; type: functional, organism-based; conditions: 72 h; procedure, shortened: as §3

SMILES | MCC [1] | EC50 [2] | EC50 [3] | EC50 [4] | EC50 [5] | MCC [6] | EC50 [7] | EC50 [8] | EC50 [9] | MCC [10] | EC50 [11] | EC50 [12] | EC50 [13] | EC50 [14] | EC50 [15] | EC50 [16]
NC(=O)c1ncn([C@@H]2O[C@H](CO)[C@@H](O)[C@H]2O)n1 [RIBAVIRIN] | > 250 µg/mL | > 250 µg/mL | 146 µg/mL (≈ 598 µM) | > 250 µg/mL | > 250 µg/mL | > 250 µg/mL | 29 µg/mL (≈ 119 µM) | > 250 µg/mL | 10 µg/mL (≈ 40.9 µM) | > 250 µg/mL | 45 µg/mL (≈ 184 µM) | > 250 µg/mL | > 250 µg/mL | > 250 µg/mL |  | 
O=C1CSC(N2N=C(c3ccc(Br)cc3)CC2c2ccc(OCc3ccccc3)cc2)=N1 (stereo unspecified) | 100 µg/mL | > 20 µg/mL | > 20 µg/mL | > 20 µg/mL | > 20 µg/mL | > 100 µg/mL | > 100 µg/mL | > 20 µg/mL | > 100 µg/mL | 100 µg/mL | > 20 µg/mL | > 20 µg/mL | > 20 µg/mL | > 20 µg/mL | > 100 µg/mL | > 20 µg/mL
CC(=O)N1N=C(c2ccccc2)CC1c1ccc(OCc2ccccc2)cc1 (stereo unspecified) | 100 µg/mL | > 20 µg/mL | > 20 µg/mL | > 20 µg/mL | > 20 µg/mL | > 100 µg/mL | > 100 µg/mL | > 20 µg/mL | > 100 µg/mL | 100 µg/mL | > 20 µg/mL | > 20 µg/mL | > 20 µg/mL | > 20 µg/mL | > 100 µg/mL | > 20 µg/mL
Cc1ccc(-c2csc(N3N=C(c4ccc(Br)cc4)CC3c3ccc(OCc4ccccc4)cc3)n2)cc1 (stereo unspecified) | 100 µg/mL | > 20 µg/mL | > 20 µg/mL | > 20 µg/mL | > 20 µg/mL | > 100 µg/mL | > 100 µg/mL | > 20 µg/mL | > 100 µg/mL | 100 µg/mL | > 20 µg/mL | > 20 µg/mL | > 20 µg/mL | > 20 µg/mL | > 100 µg/mL | > 20 µg/mL
CC(=O)N1N=C(c2ccc(Br)cc2)CC1c1ccc(OCc2ccccc2)cc1 (stereo unspecified) | 100 µg/mL | > 20 µg/mL | > 20 µg/mL | > 20 µg/mL | > 20 µg/mL | 100 µg/mL | > 20 µg/mL | > 20 µg/mL | > 20 µg/mL | 100 µg/mL | > 20 µg/mL | > 20 µg/mL | > 20 µg/mL | > 20 µg/mL | > 20 µg/mL | > 20 µg/mL
O=C1CSC(N2N=C(c3ccccc3)CC2c2ccc(OCc3ccccc3)cc2)=N1 (stereo unspecified) | 100 µg/mL | > 20 µg/mL | > 20 µg/mL | > 20 µg/mL | > 20 µg/mL | 100 µg/mL | > 20 µg/mL | > 20 µg/mL | > 20 µg/mL | 100 µg/mL | > 20 µg/mL | > 20 µg/mL | > 20 µg/mL | > 20 µg/mL | > 20 µg/mL | > 20 µg/mL
Nc1ncnc2c1ncn2C[C@H](O)CO [(S)-DHPA] |  |  |  |  |  | > 250 µg/mL | > 250 µg/mL |  | > 250 µg/mL | > 250 µg/mL | > 250 µg/mL | > 250 µg/mL | > 250 µg/mL | > 250 µg/mL | > 250 µg/mL | > 250 µg/mL
Cc1ccc(-c2csc(N3N=C(c4ccc(Cl)cc4)CC3c3ccc(OCc4ccccc4)cc3)n2)cc1 (stereo unspecified) | 100 µg/mL | > 20 µg/mL | > 20 µg/mL | > 20 µg/mL | > 20 µg/mL | > 100 µg/mL | > 100 µg/mL | > 20 µg/mL | > 100 µg/mL | 100 µg/mL | > 20 µg/mL | > 20 µg/mL | > 20 µg/mL | > 20 µg/mL | > 100 µg/mL | > 20 µg/mL
Nc1nc2c(ncn2COC(CO)CO)c(=O)[nH]1 [GANCICLOVIR] | > 100 µg/mL | 0.08 µg/mL (≈ 0.313 µM) | > 100 µg/mL | > 100 µg/mL | 6 µg/mL (≈ 23.5 µM) |  |  | 0.08 µg/mL (≈ 0.313 µM) |  |  |  |  |  |  |  | 
